Measurements taken from publication PMC4091680 (Bioorganic & medicinal chemistry, 2014).

Experiments:
[1] = tested on: purified bovine brain tubulin; test: Tubulin polymerization assay; type: biochemical
[2] = tested on: tubulin (colchicine site); test: Inhibition of [3H]colchicine binding to tubulin; set-up: species or system bovine; conditions: for Inhibition of colchicine binding % Inhibition ± SD: tubulin 1 µM, colchicine 5 µM
Method in brief: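 Purified bovine brain tubulin at 0.1 mg/mL (1.0 µM) was incubated 10 min at 37 °C with 5.0 µM [3H]colchicine, test compound, 5% (v/v) DMSO and 1.0 M glutamate. Reactions were stopped with 0 °C water, filtered through two stacked DEAE-cellulose filters and washed three times with ice-cold water. Filter-bound radiolabel was counted by liquid scintillation; % inhibition ± SD.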

Raji = test: MTT cytotoxicity assay, Raji; type: cell-based, human; conditions: 48 h
Method in brief: (§1)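 Cells grew in RPMI-1640 with 10% FBS, L-glutamine, penicillin and streptomycin at 37 °C, 5% CO2. They were seeded at 10,000/well overnight in 1% FBS medium, then treated 48 h with test compound at 0.1–125 µM; the solvent control was 0.1% DMSO. MTT (0.5 mg/mL final) was added for 4 h, formazan dissolved in DMSO, and absorbance read at 570 nm. Quadruplicates were taken as % of solvent control, IC50 from concentration–response curves.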

[3] = tested on: caspase-3 and PARP in HL-60 cells; test: Western blot analysis of caspase-3 and PARP; type: cell-based, human; conditions: HL-60, 24 h and 48 h
Method in brief: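 HL-60 cells were treated with test compound at various concentrations and times, washed in ice-cold PBS and lysed on ice 30 min. Lysates were cleared at 15000 × g, 4 °C, 10 min. Per lane, 20 µg protein (BCA) was separated by SDS-PAGE (7.5–15%) and blotted to PVDF. Membranes were blocked with 5% BSA, probed overnight at 4 °C for caspase-3 and PARP, then with peroxidase secondaries and ECL. Reprobing for β-actin checked loading.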

HeLa cells [4] = test: Annexin-V/PI apoptosis assay, HeLa; type: cell-based, human; conditions: 24 or 48 h
HeLa cells [5] = test: Flow cytometric cell cycle distribution, HeLa; type: cell-based, human; conditions: 24 h
Method in brief: (§2)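 Per assay, 5×10^5 cells were exposed to test compound at several concentrations for 24 h. Cells were then collected, fixed in ice-cold 70% ethanol, lysed in buffer with RNase A and 0.1% Triton X-100, PI-stained and run on a flow cytometer. Phase distribution came from DNA histograms; means ± SEM of three independent experiments.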

HL-60 cells [6] = test: Annexin-V/PI apoptosis assay, HL-60; type: cell-based, human; conditions: HL-60, 24 or 48 h
HL-60 cells [7] = test: Flow cytometric cell cycle distribution, HL-60; type: cell-based, human; conditions: HL-60, 24 h
Method in brief: as §2

HeLa = test: MTT cytotoxicity assay, HeLa; type: cell-based, human; conditions: 48 h
Method in brief: as §1

Compound: COc1cc(NC(=O)/C=C/c2c[nH]c3ccccc23)cc(OC)c1 [Compound 3d, (E)-N-(3,5-Dimethoxyphenyl)-3-(1H-indol-3-yl)acrylamide]
- antitubulin activity (in words) [1]: inactive

Compound: COc1ccc(OC)c(NC(=O)/C=C/c2c[nH]c3ccccc23)c1 [Compound 3b, (E)-N-(2,5-Dimethoxyphenyl)-3-(1H-indol-3-yl)acrylamide]
- antitubulin activity (in words) [1]: inactive

Compound: COc1ccc(/C=C\c2cc(OC)c(OC)c(OC)c2)cc1O [CA-4, combretastatin A-4]
- Inhibition of colchicine binding % Inhibition ± SD ([2]; compound 1 µM): 88 ± 0.3%
- Inhibition of colchicine binding % Inhibition ± SD ([2]; compound 5 µM): 98 ± 0.8%

Compound: COc1ccc(NC(=O)/C=C/c2c[nH]c3ccccc23)cc1OC [Compound 3c, (E)-N-(3,4-Dimethoxyphenyl)-3-(1H-indol-3-yl)acrylamide]
- antitubulin activity (in words) [1]: inactive

Compound: COc1ccc(CNC(=O)/C=C/c2c[nH]c3ccccc23)c(OC)c1 [Compound 3i, (E)-N-(2,4-Dimethoxybenzyl)-3-(1H-indol-3-yl)acrylamide]
- activity against Raji cells (in words) (Raji): weak activity

Compound: COc1cc(NC(=O)/C=C/c2c[nH]c3ccccc23)cc(OC)c1OC [Compound 3e, (E)-3-(1H-Indol-3-yl)-N-(3,4,5-trimethoxyphenyl)acrylamide]
- PARP cleavage [3]: cleavage of its substrate PARP
- caspase-3 activation (cleaved fragments) [3]: induced the activation of caspase-3
- annexin-V+/PI− and annexin-V+/PI+ fractions (apoptosis) (HeLa cells [4]): concentration- and time-dependent increase
- lowest concentration giving increase in G2/M phase cells (HeLa cells [5]): 10 µM
- cells blocked in G2/M (HeLa cells [5]; 15–30 µM): more than 80%
- annexin-V+/PI− and annexin-V+/PI+ fractions (apoptosis) (HL-60 cells [6]): concentration- and time-dependent increase
- lowest concentration giving increase in G2/M phase cells (HL-60 cells [7]): 10 µM
- cells blocked in G2/M (HL-60 cells [7]; 15–30 µM): > 60%
- inhibition of [3H]colchicine binding (in words) ([2]; compound 50 µM): Significant inhibition

Compound: COc1cccc(CNC(=O)/C=C/c2c[nH]c3ccccc23)c1OC [Compound 3h, (E)-N-(2,3-Dimethoxybenzyl)-3-(1H-indol-3-yl)acrylamide]
- activity against HeLa cells (in words) (HeLa): weak activity

Compound: COc1cc(CNC(=O)/C=C/c2c[nH]c3ccccc23)ccc1O [Compound 3g, (E)-N-(4-Hydroxy-3-methoxybenzyl)-3-(1H-indol-3-yl)acrylamide]
- activity against Raji cells (in words) (Raji): weak activity
